Legend:
[1] = Metabolic stability in human liver microsomes assessed as compound remaining at 1 uM after 30 mins; format: ADME, Microsome; settings: read-out: Stability
[2] = molecular target: T1, 11-beta-hydroxysteroid dehydrogenase type 2 (Homo sapiens, UniProt P80365); test: Inhibition of 11beta-HSD2 by scintillation proximity assay
T1 sequence (P80365 whole entry): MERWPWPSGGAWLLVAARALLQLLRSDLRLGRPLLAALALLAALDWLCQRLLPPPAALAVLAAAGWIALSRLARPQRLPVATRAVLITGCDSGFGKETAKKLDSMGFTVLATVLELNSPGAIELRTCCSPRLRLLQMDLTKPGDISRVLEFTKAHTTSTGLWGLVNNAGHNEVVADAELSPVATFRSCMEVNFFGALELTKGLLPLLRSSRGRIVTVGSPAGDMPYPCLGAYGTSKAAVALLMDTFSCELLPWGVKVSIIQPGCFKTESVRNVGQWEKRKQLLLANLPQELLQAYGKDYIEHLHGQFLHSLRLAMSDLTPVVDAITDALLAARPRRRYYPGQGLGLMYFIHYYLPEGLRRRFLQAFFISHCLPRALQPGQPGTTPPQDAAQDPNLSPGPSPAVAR

[3] = Volume of distribution at steady state in dog at 0.5, iv; format: ADME, organism-based, Canis lupus familiaris; settings: in vivo, read-out: Vdss
How it was run: (§1)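 Single iv dose of 0.5 mg/kg in rat, cynomolgus monkey or dog. This dose group was run alongside a 2.0 mg/kg oral arm. Clearance, half-life, Vdss and AUC were taken from the iv arm.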

[4] = Oral bioavailability in cynomolgus monkey at 2.0; format: ADME, organism-based, Macaca fascicularis; settings: in vivo
How it was run: (§2)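 Oral bioavailability came from a 2.0 mg/kg po dose compared against an iv arm. The iv dose was 0.5 mg/kg in monkey, dog and one rat group, and 0.17 mg/kg in the other rat group.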

[5] = Inhibition of cynomolgus monkey recombinant 11beta-HSD1; parameters: species or system Macaca fascicularis
[6] = molecular target: T2, 11-beta-hydroxysteroid dehydrogenase 1 (Homo sapiens, UniProt P28845); test: Inhibition of human cloned 11beta-HSD1 by scintillation proximity assay
T2 sequence (P28845 whole entry): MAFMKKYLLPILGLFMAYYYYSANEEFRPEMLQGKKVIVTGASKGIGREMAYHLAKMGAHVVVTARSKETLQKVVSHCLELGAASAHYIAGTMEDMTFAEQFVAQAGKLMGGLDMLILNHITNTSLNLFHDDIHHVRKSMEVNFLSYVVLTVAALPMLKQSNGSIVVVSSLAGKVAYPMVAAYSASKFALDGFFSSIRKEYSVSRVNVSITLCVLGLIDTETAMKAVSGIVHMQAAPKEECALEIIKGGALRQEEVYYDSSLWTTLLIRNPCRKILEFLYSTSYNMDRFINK

Cynomolgus monkey [7] = test: AUC in cynomolgus monkey at 0.5, iv; format: ADME, organism-based, Macaca fascicularis, Plasma; settings: in vivo; how it was run: as §1
[8] = Drug level in of cynomolgus monkey mesenteric fat at 10 mg/kg, po; format: ADME, organism-based, Macaca fascicularis; parameters: dose 10 mg/kg, route oral; settings: in vivo
How it was run: (§3)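 Cynomolgus monkeys received an oral dose of 2 or 10 mg/kg and were sacrificed 2 h postdose. Mesenteric fat was excised and compound levels were determined in adipose (ng/g) and in plasma.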

[9] = Half life in dog at 0.5, iv; format: ADME, organism-based, Canis lupus familiaris; settings: in vivo; how it was run: as §1
[10] = Half life in cynomolgus monkey at 0.5, iv; format: ADME, organism-based, Macaca fascicularis; settings: in vivo; how it was run: as §1
[11] = Half life in rat at 0.5 mg/kg, iv; format: ADME, organism-based; parameters: dose 0.5 mg/kg, route intravenous; settings: in vivo; how it was run: as §1
Plasma = test: Drug level in of cynomolgus monkey plasma at 2 mg/kg, po; format: ADME, organism-based, Macaca fascicularis; parameters: dose 2 mg/kg, route oral; settings: in vivo; how it was run: as §3
Rattus norvegicus [12] = test: Clearance in rat at 0.5 mg/kg, iv; format: ADME, organism-based; parameters: dose 0.5 mg/kg, route intravenous; settings: in vivo; how it was run: as §1
[13] = molecular target: T2, 11-beta-hydroxysteroid dehydrogenase 1; test: Inhibition of human recombinant 11beta-HSD1 expressed in HEK293 cells in presence of 3% human serum albumin; format: cell-based
[14] = Oral bioavailability in rat at 2.0 mg/kg; format: ADME, organism-based; settings: in vivo; how it was run: as §2
Cynomolgus monkey [15] = test: Ex vivo inhibition of 11beta-HSD1 in orally dosed cynomolgus monkey mesenteric fat assessed as [3H][…] production; settings: Macaca fascicularis, oral
[16] = Metabolic stability in rat liver microsomes assessed as compound remaining at 1 uM after 30 mins; format: ADME, Microsome; settings: read-out: Stability
Cynomolgus monkey [17] = test: Clearance in cynomolgus monkey at 0.5 mg/kg, iv; format: ADME, organism-based, Macaca fascicularis; parameters: dose 0.5 mg/kg, route intravenous; settings: in vivo; how it was run: as §1
Canis familiaris [18] = test: AUC in dog at 0.5, iv; format: ADME, organism-based, Canis lupus familiaris, Plasma; settings: in vivo; how it was run: as §1
Rattus norvegicus [19] = test: AUC in rat at 0.5 mg/kg, iv; format: ADME, organism-based, Plasma; parameters: dose 0.5 mg/kg, route intravenous; settings: in vivo; how it was run: as §1
Canis familiaris [20] = test: Clearance in dog at 0.5 mg/kg, iv; format: ADME, organism-based, Canis lupus familiaris; parameters: dose 0.5 mg/kg, route intravenous; settings: in vivo; how it was run: as §1
[21] = Volume of distribution at steady state in cynomolgus monkey at 0.5, iv; format: ADME, organism-based, Macaca fascicularis; settings: in vivo, read-out: Vdss; how it was run: as §1
[22] = Oral bioavailability in dog at 2.0; format: ADME, organism-based, Canis lupus familiaris; settings: in vivo; how it was run: as §2
[23] = molecular target: T2, 11-beta-hydroxysteroid dehydrogenase 1; test: Inhibition of 11beta-HSD1 in human adipocytes; format: cell-based
[24] = molecular target: T2, 11-beta-hydroxysteroid dehydrogenase 1; test: Inhibition of human recombinant 11beta-HSD1 expressed in HEK293 cells; format: cell-based
[25] = Volume of distribution at steady state in rat at 0.5 mg/kg, iv; format: ADME, organism-based; parameters: dose 0.5 mg/kg, route intravenous; settings: in vivo, read-out: Vdss; how it was run: as §1
[26] = Drug level in of cynomolgus monkey mesenteric fat at 2 mg/kg, po; format: ADME, organism-based, Macaca fascicularis; parameters: dose 2 mg/kg, route oral; settings: in vivo; how it was run: as §3
[27] = Clearance in rat; format: ADME, organism-based; settings: in vivo
[28] = Half life in rat at 0.17 mg/kg, iv; format: ADME, organism-based; parameters: dose 0.17 mg/kg, route intravenous; settings: in vivo
How it was run: (§4)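 Rats were given a single iv dose of 0.17 mg/kg, with a parallel 2.0 mg/kg oral arm. Clearance, half-life, Vdss and AUC were derived from the iv data.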

Rattus norvegicus [29] = test: AUC in rat at 0.17 mg/kg, iv; format: ADME, organism-based, Plasma; parameters: dose 0.17 mg/kg, route intravenous; settings: in vivo; how it was run: as §4
[30] = Volume of distribution at steady state in rat at 0.17 mg/kg, iv; format: ADME, organism-based; parameters: dose 0.17 mg/kg, route intravenous; settings: in vivo, read-out: Vdss; how it was run: as §4
Rattus norvegicus [31] = test: Clearance in rat at 0.17 mg/kg, iv; format: ADME, organism-based; parameters: dose 0.17 mg/kg, route intravenous; settings: in vivo; how it was run: as §4

SMILES | remaining at 0.5 h, 1 µM [1] | IC50 [2] | IC50 [6] | IC50 [13] | remaining at 0.5 h, 1 µM [16] | IC50 [23] | IC50 [24] | other results
C[C@](O)(c1ccc(C(=O)N(C2CC2)[C@H]2CC[C@H](c3cccnc3)CC2)cc1)C(F)(F)F | > 90% | > 10000 nM | 1.4 nM | 124 nM | 51% | 3 nM | 5.8 nM | Vd [3]: 3.5 L/kg; bioavailability [4]: 64%; IC50 [5]: 39 nM; AUC (Cynomolgus monkey [7]): 1010 ng·h/mL; Drug uptake [8]: 2890 ng/g; half-life [9]: 9.3 h; half-life [10]: 11.2 h; half-life [11]: 4.5 h; Drug uptake (Plasma): 604 ng/mL; CL (Rattus norvegicus [12]): 17 mL/min/kg; bioavailability [14]: 72%; ED50 (Cynomolgus monkey [15]): 2 mg/kg; CL (Cynomolgus monkey [17]): 8.3 mL/min/kg; AUC (Canis familiaris [18]): 915 ng·h/mL; AUC (Rattus norvegicus [19]): 481 ng·h/mL; CL (Canis familiaris [20]): 10 mL/min/kg; Vd [21]: 8.1 L/kg; bioavailability [22]: 4%; Vd [25]: 6.7 L/kg; Drug uptake [26]: 1211 ng/mL
CCN(C(=O)c1ccc([C@](C)(O)C(F)(F)F)cc1)C1CCCCC1 | 5% | – | 1.3 nM | 25 nM | < 5% | – | 1.3 nM | clearance [27]: 51.7 mL/min/kg
C[C@](O)(c1ccc(C(=O)N(C2CCCCC2)C2CC2)cc1)C(F)(F)F | 81% | > 10000 nM | 0.8 nM | 38 nM | < 5% | – | 2.4 nM | –
C[C@](O)(c1ccc(C(=O)N(C2CC2)[C@H]2CC[C@H](c3ccccc3)CC2)cc1)C(F)(F)F | > 90% | > 10000 nM | 1.3 nM | 155 nM | > 90% | 9.8 nM | 16 nM | –
C[C@](O)(c1ccc(C(=O)N(C2CC2)[C@H]2CC[C@@H](c3ccccc3)CC2)cc1)C(F)(F)F | 9% | > 10000 nM | 6.1 nM | 123 nM | < 5% | – | 18 nM | –
C[C@](O)(c1ccc(C(=O)N(C2CC2)[C@H]2CC[C@H](F)CC2)cc1)C(F)(F)F | 81% | > 10000 nM | 6.6 nM | 140 nM | 16% | 4.1 nM | – | –
C[C@H]1CCCCN1S(=O)(=O)c1ccc(C(C)(O)C(F)(F)F)cc1 (stereo partly drawn) | – | – | – | – | – | – | 2.1 nM | –
C[C@](O)(c1ccc(C(=O)N(C2CC2)[C@H]2CC[C@H](c3ccc(C#N)cc3)CC2)cc1)C(F)(F)F | > 90% | > 10000 nM | 0.7 nM | 161 nM | > 90% | 3.4 nM | 12 nM | half-life [28]: 15.7 h; AUC (Rattus norvegicus [29]): 1590 ng·h/mL; Vd [30]: 2.5 L/kg; CL (Rattus norvegicus [31]): 1.83 mL/min/kg; bioavailability [14]: 29%
C[C@](O)(c1ccc(C(=O)N(C2CC2)[C@H]2CC[C@H](CCC#N)CC2)cc1)C(F)(F)F | > 90% | > 10000 nM | 0.7 nM | 11 nM | 42% | 0.2 nM | 1.3 nM | half-life [28]: 0.5 h; AUC (Rattus norvegicus [29]): 393 ng·h/mL; Vd [30]: 0.91 L/kg; CL (Rattus norvegicus [31]): 21.3 mL/min/kg; bioavailability [14]: 83%
C[C@](O)(c1ccc(C(=O)N(CC(F)(F)F)C2CCCCC2)cc1)C(F)(F)F | 17% | – | 2.6 nM | 163 nM | < 5% | – | 24 nM | –
CC(O)(c1ccc(C(=O)N(CC2CC2)C2CCCCC2)cc1)C(F)(F)F (racemic) | 23% | – | 9 nM | 849 nM | < 5% | – | 38 nM | –

From ChEMBL document CHEMBL1157534, “Discovery of novel, potent benzamide inhibitors of 11beta-hydroxysteroid dehydrogenase type 1 (11beta-HSD1) exhibiting oral activity in an enzyme inhibition ex vivo model” (J Med Chem, 2008)
